How the values were obtained:
Canis familiaris [1] = test: Inhibitory activity when administered intravenously in histamine-stimulated gastric fistula dog at 3 mg/kg, id; type: functional; details: Canis lupus familiaris, Stomach, in the assay text read “in” for “when administered intravenously in”
How it was run: (§1)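 Conscious gastric-fistula dogs fasted 18 h, given 3 mg/kg after a 30-min basal period. Histamine infused at 15 μg/kg per h, with gastric juice collected every 30 min for 4 h. Total acidity found by titration with 0.1 N NaOH to pH 7.0.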

[2] = biological target: Potassium-transporting ATPase (Canis familiaris); test: In vitro inhibitory activity against H+/K+ ATPase prepared from canine fundic mucosa
Canis familiaris [3] = test: Inhibitory activity when administered […] in histamine-stimulated gastric fistula dog at 3 mg/kg, id; Lethal at 10 mg/kg, id; type: functional, organism-based; details: Canis lupus familiaris, Stomach; how it was run: as §1

Compound | inhibition in vivo at 3 mg/kg (Canis familiaris [1]) | IC50 [2] | inhibition (Canis familiaris [3])
Cc1ccc(N)c(C[S+]([O-])c2nc3ccccc3[nH]2)c1 (stereo not given) | 67% | 2.1 µM | 
Cc1ccc2[nH]c([S+]([O-])Cc3ccccc3N)nc2c1 (stereo not given) |  | 7.9 µM | 
CCc1cccc(C[S+]([O-])c2nc3ccccc3[nH]2)c1N (stereo not given) | 21% | 3.9 µM | 
CCCCc1ccc(N)c(C[S+]([O-])c2nc3ccccc3[nH]2)c1 (stereo not given) | 19% | 2.6 µM | 
CC(=O)Nc1ccccc1C[S+]([O-])c1nc2ccccc2[nH]1 (stereo not given) | 37% | > 100 µM | 
COc1ccc(N)c(C[S+]([O-])c2nc3ccccc3[nH]2)c1 (stereo not given) |  | 1.6 µM | 
COC(=O)c1cccc(C[S+]([O-])c2nc3ccccc3[nH]2)c1N (stereo not given) | 28% | > 100 µM | 
Cc1cccc(C[S+]([O-])c2nc3ccccc3[nH]2)c1N (stereo not given) | 44% | 3.2 µM | 
Cc1cccc(N)c1C[S+]([O-])c1nc2ccccc2[nH]1 (stereo not given) | 44% | 0.7 µM | 
CCOC(=O)c1ccc(N)c(C[S+]([O-])c2nc3ccc(OC)cc3[nH]2)c1 (stereo not given) |  | > 100 µM | 
CCOc1ccc2[nH]c([S+]([O-])Cc3cc(C)ccc3N)nc2c1 (stereo not given) |  | 5.3 µM | 
Cc1cc2nc([S+]([O-])Cc3ccccc3N)[nH]c2cc1C (stereo not given) | 44% | 13.5 µM | 
CCOc1ccc2[nH]c([S+]([O-])Cc3ccccc3N)nc2c1 (stereo not given) |  | 24 µM | 
Cc1cc(Cl)cc(C[S+]([O-])c2nc3ccccc3[nH]2)c1N (stereo not given) |  | 60 µM | 
Nc1ccc(F)cc1C[S+]([O-])c1nc2ccccc2[nH]1 (stereo not given) |  | 25 µM | 
CCOC(=O)c1ccc(N)c(C[S+]([O-])c2nc3ccccc3[nH]2)c1 (stereo not given) | 7% | > 100 µM | 
[O-][S+](Cc1ccccn1)c1nc2ccccc2[nH]1 (stereo not given) [TIMOPRAZOLE] | 68% |  | 
Cc1cc(N)c(C[S+]([O-])c2nc3ccccc3[nH]2)c(C)c1C (stereo not given) |  | 10 µM | 
COc1ccc2[nH]c([S+]([O-])Cc3ccccc3N)nc2c1 (stereo not given) | 78% | 11 µM | 
Nc1ccc(C(F)(F)F)cc1C[S+]([O-])c1nc2ccccc2[nH]1 (stereo not given) | 16% | > 100 µM | 
COc1c(C)cc(N)c(C[S+]([O-])c2nc3ccccc3[nH]2)c1C (stereo not given) | 53% | 0.2 µM | 
CN(C)c1ccccc1C[S+]([O-])c1nc2ccccc2[nH]1 (stereo not given) | 14% | 0.7 µM | 

Compound | inhibition in vivo at 3 mg/kg (Canis familiaris [1]) | IC50 [2] | inhibition (Canis familiaris [3])
Cc1cccc2[nH]c([S+]([O-])Cc3ccccc3N)nc12 (stereo not given) | 60% | 7.4 µM | 
COc1cccc(C[S+]([O-])c2nc3ccccc3[nH]2)c1N (stereo not given) | 68% | 9.3 µM | 
COc1ccc2[nH]c([S+]([O-])Cc3cccc(C)c3N)nc2c1 (stereo not given) | 72% | 5.4 µM | 
Nc1ccccc1C[S+]([O-])c1nc2cc(C(F)(F)F)ccc2[nH]1 (stereo not given) | 37% | 4.4 µM | 
Cc1ccc(C[S+]([O-])c2nc3ccccc3[nH]2)c(N)c1C (stereo not given) | 79% | 0.6 µM | 
Cc1ccc(C)c(C[S+]([O-])c2nc3cc(C(F)(F)F)ccc3[nH]2)c1N (stereo not given) |  | 1.5 µM | 
Cc1cc(C)c(N)c(C[S+]([O-])c2nc3ccccc3[nH]2)c1 (stereo not given) |  | 0.8 µM | Lethal at 10mg/kg,id
COc1cc2nc([S+]([O-])Cc3ccccc3N)[nH]c2cc1OC (stereo not given) |  | 120 µM | 
COc1ccc2[nH]c([S+]([O-])Cc3ncc(C)c(OC)c3C)nc2c1 (stereo not given) [OMEPRAZOLE] | 97% |  | 
CNc1ccccc1C[S+]([O-])c1nc2ccccc2[nH]1 (stereo not given) | 21% | 0.6 µM | 
Cc1c(Cl)ccc(C[S+]([O-])c2nc3ccccc3[nH]2)c1N (stereo not given) |  | 6.4 µM | 
Nc1ccc(Cl)cc1C[S+]([O-])c1nc2ccccc2[nH]1 (stereo not given) | 24% | > 100 µM | 
COc1cccc(C[S+]([O-])c2nc3cc(C(F)(F)F)ccc3[nH]2)c1N (stereo not given) |  | 8.5 µM | 
Nc1ccccc1C[S+]([O-])c1nc2ccccc2[nH]1 (stereo not given) | 53% | 4.3 µM | 
Cc1ccc2nc([S+]([O-])Cc3ccc(C)c(C)c3N)[nH]c2c1 (stereo not given) |  | 0.7 µM | 
COc1ccc2[nH]c([S+]([O-])Cc3cc(C)ccc3N)nc2c1 (stereo not given) | 80% | 4.2 µM | 
Cc1ccc(C)c(C[S+]([O-])c2nc3ccccc3[nH]2)c1N (stereo not given) |  | 0.8 µM | 
Nc1ccccc1C[S+]([O-])c1nc2cc(Cl)ccc2[nH]1 (stereo not given) |  | 12 µM | 
COc1ccc2[nH]c([S+]([O-])Cc3c(N)cc(C)c(OC)c3C)nc2c1 (stereo not given) | 31% | 2.1 µM | 
COc1cc(Cl)c(C)c(C[S+]([O-])c2nc3ccccc3[nH]2)c1N (stereo not given) |  | 2.7 µM | 
CCc1ccc(N)c(C[S+]([O-])c2nc3ccccc3[nH]2)c1 (stereo not given) | 62% | 2 µM | 
Nc1cc(Cl)ccc1C[S+]([O-])c1nc2ccccc2[nH]1 (stereo not given) | 13% | 24 µM | 

— ChEMBL document CHEMBL1124135, “Substituted 2-[(2-benzimidazolylsulfinyl)methyl]anilines as potential inhibitors of H+/K+ ATPase” (J Med Chem, 1988)
